Published values pooled from the literature.
Protocols differ between the studies behind these lines.
Observed: cell growth or viability

C=CC(=O)Nc1cc(Nc2nccc(-c3cn(C)c4ccccc34)n2)c(OC)cc1N(C)CCN(C)C — GI50 (NCI-H292; ATP luminescence; 72 h): 3.75 µM
[N-]=[N+]=[N-] — IC50 (A-431; MTT; 3 h): > 100 µM
CC1=C(O)C(=O)C=C2C1=CC=C1[C@@]2(C)CC[C@@]2(C)[C@@H]3C[C@](C)(C(=O)O)CC[C@]3(C)CC[C@]12C — inhibition (HepG2; MTT; 20 µM): 92%
N.N.[Cl][Pt][Cl] — GI50 (CCD-18Co; ATP luminescence): 1.1 µg/mL
N.N.O=C([O-])C1(C(=O)[O-])CCC1.[Pt+2] — IC50 (PNT2; MTT; 96 h): 27 µM
CC[C@@]1(O)C(=O)OCc2c1cc1n(c2=O)Cc2cc3cc4c(cc3nc2-1)OCO4 — IC50 (HepG2; MTT; 72 h): 0.022 µM
N[C@@H](Cc1ccc(N(CCCl)CCCl)cc1)C(=O)O — IC50 (HepG2; CCK-8; 48 h): 36.5 µM
CC[C@@]1(OC(=O)CN)C(=O)OCc2c1cc1n(c2=O)Cc2cc3cc4c(cc3nc2-1)OCO4 — IC50 (HepG2; MTT): 0.025 µM
N.N.[Cl][Pt][Cl] — inhibition (Huh-7; MTT; 20 µM): 76.4%
CC[C@@]1(OC(=O)[C@@H](N)C(C)C)C(=O)OCc2c1cc1n(c2=O)Cc2cc3cc4c(cc3nc2-1)OCO4 — IC50 (HepG2; MTT): 0.087 µM
O=c1ccc2ccc3occc3c2o1 — IC50 (HepG2; WST-1; 48 h): 13.8 µM
CC[C@H](C)[C@H](N)C(=O)O[C@]1(CC)C(=O)OCc2c1cc1n(c2=O)Cc2cc3cc4c(cc3nc2-1)OCO4 — IC50 (HepG2; MTT): 0.098 µM
CCOC(=O)C1=C(N)N(c2ccc(C(=O)OCC)cc2)C(O)=C(C#N)C12C(=O)Nc1ccccc12 (stereo not shown) — viability (HepG2; MTT; 12.5 µM, 24 h): 33.9%
